# Experimental data from ChEMBL document CHEMBL5376013, “Design, synthesis and biological evaluation of novel morpholinopyrimidine-5-carbonitrile derivatives as dual PI3K/mTOR inhibitors” (RSC Med Chem, 2024).
# How the values were obtained:
# Format in all cases: functional
# Conditions in all cases: read-out: GI
# [1] = test system: SK-OV-3; test: Antitumor activity against human SK-OV-3 cells assessed as growth inhibition at 10 uM relative to control
# How it was run: (§1)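 Drug exposure 48 h at 37 °C, 5% CO2. Adherent cells fixed with cold TCA (10% final), suspension cells with TCA (16% final). Stained with 0.4% SRB in 1% acetic acid, dissolved in 10 mM Tris, A515. Growth relative to time-zero and untreated control.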
# [2] = test system: HT-29; test: Antitumor activity against human HT-29 cells assessed as growth inhibition at 10 uM relative to control
# How it was run: (§2)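 After drug addition, plates were incubated 48 h at 37 °C under 5% CO2. Adherent cells were fixed with cold TCA (10% final, 60 min, 4 °C) and suspension cells with 16% final TCA. Staining used 0.4% SRB in 1% acetic acid, solubilized in 10 mM trizma, read at A515. Percent growth was calculated from time-zero, control and treated absorbances.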
# [3] = test system: T47D; test: Antitumor activity against human T47D cells assessed as growth inhibition at 10 uM relative to control; how it was run: as §1
# [4] = test system: SW-620; test: Antitumor activity against human SW-620 cells assessed as growth inhibition at 10 uM relative to control; how it was run: as §1
# [5] = test system: NCI-H322M; test: Antitumor activity against human NCI-H322M cells assessed as growth inhibition at 10 uM relative to control; how it was run: as §2
# [6] = test system: EKVX; test: Antitumor activity against human EKVX cells assessed as growth inhibition at 10 uM relative to control; how it was run: as §2
# [7] = test system: HCT-116; test: Antitumor activity against human HCT-116 cells assessed as growth inhibition at 10 uM relative to control; how it was run: as §2
# [8] = test system: UO-31; test: Antitumor activity against human UO-31 cells assessed as growth inhibition at 10 uM relative to control; how it was run: as §1
# [9] = test system: TK-10; test: Antitumor activity against human TK-10 cells assessed as growth inhibition at 10 uM relative to control; how it was run: as §1
# [10] = test system: KM12; test: Antitumor activity against human KM12 cells assessed as growth inhibition at 10 uM relative to control; how it was run: as §2
# [11] = test system: SK-MEL-5; test: Antitumor activity against human SK-MEL-5 cells assessed as growth inhibition at 10 uM relative to control; how it was run: as §1
# [12] = test system: SN12C; test: Antitumor activity against human SN12C cells assessed as growth inhibition at 10 uM relative to control; how it was run: as §1
# [13] = test system: MDA-MB-435; test: Antitumor activity against human MDA-MB-435 cells assessed as growth inhibition at 10 uM relative to control; how it was run: as §2
# [14] = test system: NCI-H460; test: Antitumor activity against human NCI-H460 cells assessed as growth inhibition at 10 uM relative to control; how it was run: as §2
# [15] = test system: OVCAR-4; test: Antitumor activity against human OVCAR-4 cells assessed as growth inhibition at 10 uM relative to control; how it was run: as §2
# [16] = test system: A498; test: Antitumor activity against human A498 cells assessed as growth inhibition at 10 uM relative to control; how it was run: as §2
# [17] = test system: HOP-92; test: Antitumor activity against human HOP-92 cells assessed as growth inhibition at 10 uM relative to control; how it was run: as §2
# [18] = test system: NCI-H23; test: Antitumor activity against human NCI-H23 cells assessed as growth inhibition at 10 uM relative to control; how it was run: as §2
# [19] = test system: SR; test: Antitumor activity against human SR cells assessed as growth inhibition at 10 uM relative to control; how it was run: as §1
# [20] = test system: 786-0; test: Antitumor activity against human 786-0 cells assessed as growth inhibition at 10 uM relative to control; how it was run: as §2
# [21] = test system: HOP-62; test: Antitumor activity against human HOP-62 cells assessed as growth inhibition at 10 uM relative to control; how it was run: as §2
# [22] = test system: SK-MEL-2; test: Antitumor activity against human SK-MEL-2 cells assessed as growth inhibition at 10 uM relative to control; how it was run: as §2
# [23] = test system: NCI/ADR-RES; test: Antitumor activity against human NCI-ADR-RES cells assessed as growth inhibition at 10 uM relative to control; how it was run: as §2
# [24] = test system: UACC-62; test: Antitumor activity against human UACC-62 cells assessed as growth inhibition at 10 uM relative to control; how it was run: as §1
# [25] = test system: SF-539; test: Antitumor activity against human SF-539 cells assessed as growth inhibition at 10 uM relative to control; how it was run: as §2
# [26] = test system: COLO 205; test: Antitumor activity against human COLO 205 cells assessed as growth inhibition at 10 uM relative to control; how it was run: as §2
# [27] = test system: UACC-257; test: Antitumor activity against human UACC-257 cells assessed as growth inhibition at 10 uM relative to control; how it was run: as §1
# [28] = test system: M14; test: Antitumor activity against human M14 cells assessed as growth inhibition at 10 uM relative to control; how it was run: as §2
# [29] = test system: NCI-H522; test: Antitumor activity against human NCI-H522 cells assessed as growth inhibition at 10 uM relative to control; how it was run: as §2
# [30] = test system: SF-295; test: Antitumor activity against human SF-295 cells assessed as growth inhibition at 10 uM relative to control; how it was run: as §2
# [31] = test system: Malme-3M; test: Antitumor activity against human Malme-3M cells assessed as growth inhibition at 10 uM relative to control; how it was run: as §2
# [32] = test system: RXF 393; test: Antitumor activity against human RXF 393 cells assessed as growth inhibition at 10 uM relative to control; how it was run: as §2
# [33] = test system: SNB-75; test: Antitumor activity against human SNB-75 cells assessed as growth inhibition at 10 uM relative to control; how it was run: as §1
# [34] = test system: HCC 2998; test: Antitumor activity against human HCC 2998 cells assessed as growth inhibition at 10 uM relative to control; how it was run: as §2
# [35] = test system: SK-MEL-28; test: Antitumor activity against human SK-MEL-28 cells assessed as growth inhibition at 10 uM relative to control; how it was run: as §1
# [36] = test system: Hs-578T; test: Antitumor activity against human Hs-578T cells assessed as growth inhibition at 10 uM relative to control; how it was run: as §2
# [37] = test system: CAKI-1; test: Antitumor activity against human CAKI-1 cells assessed as growth inhibition at 10 uM relative to control; how it was run: as §2
# [38] = test system: OVCAR-5; test: Antitumor activity against human OVCAR-5 cells assessed as growth inhibition at 10 uM relative to control; how it was run: as §2
# [39] = test system: SNB-19; test: Antitumor activity against human SNB-19 cells assessed as growth inhibition at 10 uM relative to control; how it was run: as §1
# [40] = test system: MDA-MB-231; test: Antitumor activity against human MDA-MB-231 cells assessed as growth inhibition at 10 uM relative to control; how it was run: as §2
# [41] = test system: U-251; test: Antitumor activity against human U-251 cells assessed as growth inhibition at 10 uM relative to control; how it was run: as §1
# [42] = test system: SF-268; test: Antitumor activity against human SF-268 cells assessed as growth inhibition at 10 uM relative to control; how it was run: as §2
# [43] = test system: RPMI-8226; test: Antitumor activity against human RPMI-8226 cells assessed as growth inhibition at 10 uM relative to control; how it was run: as §2
# [44] = test system: NCI-H226; test: Antitumor activity against human NCI-H226 cells assessed as growth inhibition at 10 uM relative to control; how it was run: as §2
# [45] = test system: HL-60; test: Antitumor activity against human HL-60 cells assessed as growth inhibition at 10 uM relative to control; how it was run: as §2
# [46] = test system: IGROV-1; test: Antitumor activity against human IGROV-1 cells assessed as growth inhibition at 10 uM relative to control; how it was run: as §2
smiles,measurement,setting,value
N#Cc1c(-c2ccc(Cl)cc2)nc(N/N=C/c2cccc(O)c2)nc1N1CCOCC1,inhibition of growth at 10 µM,[1],< 1%
same,inhibition of growth at 10 µM,[2],30.2%
same,inhibition of growth at 10 µM,[3],35.4%
same,inhibition of growth at 10 µM,[4],35.2%
same,inhibition of growth at 10 µM,[5],13.7%
same,inhibition of growth at 10 µM,[6],33.4%
same,inhibition of growth at 10 µM,[7],42.1%
same,inhibition of growth at 10 µM,[8],64.3%
same,inhibition of growth at 10 µM,[9],21%
same,inhibition of growth at 10 µM,[10],24%
same,inhibition of growth at 10 µM,[11],23.5%
same,inhibition of growth at 10 µM,[12],21.7%
same,inhibition of growth at 10 µM,[13],13%
same,inhibition of growth at 10 µM,[14],22.1%
same,inhibition of growth at 10 µM,[15],< 1%
same,inhibition of growth at 10 µM,[16],24.9%
same,inhibition of growth at 10 µM,[17],36.7%
same,inhibition of growth at 10 µM,[18],< 1%
same,inhibition of growth at 10 µM,[19],95.3%
same,inhibition of growth at 10 µM,[20],35.7%
same,inhibition of growth at 10 µM,[21],21.2%
same,inhibition of growth at 10 µM,[22],< 1%
same,inhibition of growth at 10 µM,[23],35.1%
same,inhibition of growth at 10 µM,[24],< 1%
same,inhibition of growth at 10 µM,[25],32.2%
same,inhibition of growth at 10 µM,[26],14.8%
same,inhibition of growth at 10 µM,[27],< 1%
same,inhibition of growth at 10 µM,[28],33.4%
same,inhibition of growth at 10 µM,[29],25.2%
same,inhibition of growth at 10 µM,[30],< 1%
same,inhibition of growth at 10 µM,[31],< 1%
same,inhibition of growth at 10 µM,[32],< 1%
same,inhibition of growth at 10 µM,[33],53.9%
same,inhibition of growth at 10 µM,[34],< 1%
same,inhibition of growth at 10 µM,[35],22.9%
same,inhibition of growth at 10 µM,[36],10.6%
same,inhibition of growth at 10 µM,[37],29.9%
same,inhibition of growth at 10 µM,[38],< 1%
same,inhibition of growth at 10 µM,[39],13.1%
same,inhibition of growth at 10 µM,[40],< 1%
same,inhibition of growth at 10 µM,[41],14.2%
same,inhibition of growth at 10 µM,[42],18.1%
same,inhibition of growth at 10 µM,[43],62.6%
same,inhibition of growth at 10 µM,[44],36.7%
same,inhibition of growth at 10 µM,[45],33.4%
same,inhibition of growth at 10 µM,[46],35.1%
N#Cc1c(-c2ccc(Cl)cc2)nc(N/N=C2/C(=O)Nc3ccccc32)nc1N1CCOCC1,inhibition of growth at 10 µM,[1],< 1%
same,inhibition of growth at 10 µM,[2],< 1%
same,inhibition of growth at 10 µM,[3],< 1%
same,inhibition of growth at 10 µM,[4],10.1%
same,inhibition of growth at 10 µM,[5],< 1%
same,inhibition of growth at 10 µM,[6],< 1%
same,inhibition of growth at 10 µM,[7],10.5%
same,inhibition of growth at 10 µM,[8],< 1%
same,inhibition of growth at 10 µM,[9],< 1%
same,inhibition of growth at 10 µM,[10],< 1%
same,inhibition of growth at 10 µM,[11],< 1%
same,inhibition of growth at 10 µM,[12],< 1%
same,inhibition of growth at 10 µM,[13],< 1%
same,inhibition of growth at 10 µM,[14],17.6%
same,inhibition of growth at 10 µM,[15],< 1%
same,inhibition of growth at 10 µM,[16],< 1%
same,inhibition of growth at 10 µM,[17],< 1%
same,inhibition of growth at 10 µM,[18],< 1%
same,inhibition of growth at 10 µM,[19],25.7%
same,inhibition of growth at 10 µM,[20],< 1%
same,inhibition of growth at 10 µM,[21],< 1%
same,inhibition of growth at 10 µM,[22],< 1%
same,inhibition of growth at 10 µM,[23],< 1%
same,inhibition of growth at 10 µM,[24],< 1%
same,inhibition of growth at 10 µM,[25],< 1%
same,inhibition of growth at 10 µM,[26],1%
same,inhibition of growth at 10 µM,[27],< 1%
same,inhibition of growth at 10 µM,[28],< 1%
same,inhibition of growth at 10 µM,[29],< 1%
same,inhibition of growth at 10 µM,[30],< 1%
same,inhibition of growth at 10 µM,[31],< 1%
same,inhibition of growth at 10 µM,[32],< 1%
same,inhibition of growth at 10 µM,[33],21%
same,inhibition of growth at 10 µM,[34],< 1%
same,inhibition of growth at 10 µM,[35],< 1%
same,inhibition of growth at 10 µM,[36],< 1%
same,inhibition of growth at 10 µM,[37],< 1%
same,inhibition of growth at 10 µM,[38],< 1%
same,inhibition of growth at 10 µM,[39],< 1%
same,inhibition of growth at 10 µM,[40],< 1%
same,inhibition of growth at 10 µM,[41],< 1%
same,inhibition of growth at 10 µM,[42],< 1%
same,inhibition of growth at 10 µM,[43],< 1%
same,inhibition of growth at 10 µM,[44],< 1%
same,inhibition of growth at 10 µM,[45],< 1%
same,inhibition of growth at 10 µM,[46],< 1%
